Test results from ChEMBL document CHEMBL5108054, “Targeting Acute Myelogenous Leukemia Using Potent Human Dihydroorotate Dehydrogenase Inhibitors Based on the 2-Hydroxypyrazolo[1,5-a]pyridine Scaffold: SAR of the Aryloxyaryl Moiety” (J Med Chem, 2022).
Calls of active or inactive are those of the source. The rule behind the calls is not given here.

Assays:
[1] = Metabolic stability in rat liver microsomes assessed as retention time of hydroxyl derivative metabolites by HPLC-HRMS analysis; assay type: ADME, Microsome
Summary of the method: (§1)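 Controls were heat-inactivated microsomes, no regenerating system, and drug-free blank. Samples were taken at 0, 15, 30, 60 and 120 min and quenched with cold acetonitrile. Analysis was by LC-HRMS (C18, water/acetonitrile gradient, ± ESI), with metabolites predicted by SyGMa.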

[2] = Metabolic stability in rat liver microsomes assessed as retention time of dihydroxyl derivative metabolite by HPLC-HRMS analysis; assay type: ADME, Microsome; summary of the method: as §1
[3] = Metabolic stability in rat liver microsomes assessed as retention time of hydrogenated dihydroxyl derivative metabolite by HPLC-HRMS analysis; assay type: ADME, Microsome; summary of the method: as §1
THP-1 [4] = test: Induction of apoptosis in human THP-1 cells assessed as increase in pro-apoptotic activity at 1 uM; assay type: functional, cell-based
MV4-11 [5] = test: Induction of apoptosis in human MV4-11 cells assessed as increase in pro-apoptotic activity at 1 uM; assay type: functional, cell-based
Jurkat = test: Cytotoxicity against human Jurkat T cells assessed as reduction in cell viability at 1 to 100 uM measured after 3 days by propidium iodide staining based CFSE staining; assay type: functional; details: dose 1-100 µM; time 3 day
THP-1 [6] = test: Induction of apoptosis in human THP-1 cells assessed as increase in pro-apoptotic activity at 0.1 uM; assay type: functional, cell-based
Summary of the method: (§2)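 THP1 or MV4-11 cells (1 × 10^4/well) exposed to inhibitor at 0.1 or 1 μM, alone or with dipyridamole 1.0 μM and/or uridine 5 μM, for 3 days. Apoptosis was read as annexin V-FITC staining by flow cytometry. n = 3; ANOVA/Tukey.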

MV4-11 [7] = test: Induction of apoptosis in human MV4-11 cells assessed as increase in pro-apoptotic activity at 0.1 uM; assay type: functional, cell-based; summary of the method: as §2
THP-1 [8] = test: Antileukemic activity against human THP-1 cells xenografted in Balb/c mouse assessed as reduction in volume at 20 mg/kg, ip measured twice a week; assay type: functional, organism-based
[9] = Metabolic stability in rat liver microsomes assessed as retention time of parent compound by HPLC-HRMS analysis; assay type: ADME, Microsome; summary of the method: as §1
THP-1 [10] = test: Antileukemic activity against human THP-1 cells xenografted in Balb/c mouse assessed as reduction in tumor weight at 20 mg/kg, ip; assay type: functional, organism-based

Retention_time [1] [min]	Retention_time [2] [min]	Retention_time [3] [min]	Retention_time [9] [min]	Compound	Activity (THP-1 [4])	Activity (MV4-11 [5])	CC30 (Jurkat) [µM]	Activity (THP-1 [6])	Activity (MV4-11 [7])	Activity (THP-1 [8])	Activity (THP-1 [10])
13.41	10.59	14.14	–	O=C(Nc1c(F)c(F)c(-c2ccccc2)c(F)c1F)c1c(O)nn2ccccc12	–	–	–	–	–	–	–
–	–	–	–	Cc1cc(Oc2ccccc2)c(C(C)C)cc1NC(=O)c1c(O)nn2ccccc12	Active	Active	>100	–	–	–	–
–	–	–	17.33	Cc1cc(NC(=O)c2c(O)nn3ccccc23)c(C(C)C)cc1Oc1ccccc1	–	–	>100	Active	Active	Active	Active
